Measured values as given in ChEMBL document CHEMBL5724801, “EUbOPEN Chemogenomics Library - Multiplex” (2024).
Values joined by “and” are separate entries in the source; they are usually repeats but may differ in a detail not shown here. Identical values can stand only once.

Tested on: HEK-293T
Experiment: Multiplex assay against HEK293T
Assay type: toxicity, cell-based
Settings: human
Procedure, shortened: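 Imaging took place on a CQ1 microscope at 37°C and 5% CO2 once compound had been added to live cells stained at seeding with Hoechst33342, BioTracker Green Microtubule Cytoskeleton Dye, MitoTracker Red and Annexin V Alexa Fluor 680. CellPathfinder machine-learning gating classed cells as Hoechst high-intensity objects or normal cells, classed normal cells as having healthy, pyknosed or fragmented nuclei, and classed pyknosed cells as mitotic or apoptotic. Tubulin, mitochondrial-mass and membrane-permeability phenotypes are per cents of the healthy-nucleus cells.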

[1] = 12 h, 1 µM, compound concentration 1 uM
[2] = 12 h, 10 µM, compound concentration 10 uM
[3] = 24 h, 1 µM, compound concentration 1 uM
[4] = 24 h, 10 µM, compound concentration 10 uM
[5] = 48 h, 1 µM, compound concentration 1 uM
[6] = 48 h, 10 µM, compound concentration 10 uM

`O=C(O)c1cc2ccccc2c(Cc2c(O)c(C(=O)O)cc3ccccc23)c1O` [PAMOIC ACID] was tested, and the “Population Apoptotic (%)” value [1] was 30% and 58%, the “Population Fragmented Nuclei (%)” value [1] was 9% and 7% and the “Population Healthy Nuclei (%)” value [1] was 77%. For the same molecule, the “Population Hoechst High Intensity Objects (%)” value [1] was 7% and 6%, the “Population Membrane Permeable-Phenotype (%)” value [1] was 0% and the “Population Mitochondria Different-Phenotype (%)” value [1] was 38% and 60%. The “Population Mitotic Cells (%)” value [1] was 69% and 41%, the “Population Normal (%)” value [1] was 92% and 93% and the “Population Pyknosed Nuclei (%)” value [1] was 12% and 15%. For the same molecule, the “Population Tubulin-Different-Phenotype (%)” value [1] was 23% and 21%, the “Total Cell Count” value [1] was 432 and 303 and the “Population Apoptotic (%)” value [2] was 34% and 52%. For the same molecule, the “Population Fragmented Nuclei (%)” value [2] was 8% and 4%, the “Population Healthy Nuclei (%)” value [2] was 79% and 81% and the “Population Hoechst High Intensity Objects (%)” value [2] was 8%. The “Population Membrane Permeable-Phenotype (%)” value [2] was 0%, the “Population Mitochondria Different-Phenotype (%)” value [2] was 44% and 55% and the “Population Mitotic Cells (%)” value [2] was 65% and 47%. For the same molecule, the “Population Normal (%)” value [2] was 91%, the “Population Pyknosed Nuclei (%)” value [2] was 12% and 13% and the “Population Tubulin-Different-Phenotype (%)” value [2] was 34% and 26%. For the same molecule, the “Total Cell Count” value [2] was 446 and 275, the “Population Apoptotic (%)” value [3] was 29% and 40% and the “Population Fragmented Nuclei (%)” value [3] was 8% and 5%. The “Population Healthy Nuclei (%)” value [3] was 78% and 86%, the “Population Hoechst High Intensity Objects (%)” value [3] was 6% and the “Population Membrane Permeable-Phenotype (%)” value [3] was 1% and 0%. The “Population Mitochondria Different-Phenotype (%)” value [3] was 22% and 39%, the “Population Mitotic Cells (%)” value [3] was 70% and 59% and the “Population Normal (%)” value [3] was 93%. The “Population Pyknosed Nuclei (%)” value [3] was 12% and 7%, the “Population Tubulin-Different-Phenotype (%)” value [3] was 16% and the “Total Cell Count” value [3] was 559 and 378. For the same molecule, the “Population Apoptotic (%)” value [4] was 29% and 41%, the “Population Fragmented Nuclei (%)” value [4] was 9% and 5% and the “Population Healthy Nuclei (%)” value [4] was 75% and 79%. The “Population Hoechst High Intensity Objects (%)” value [4] was 5% and 7%, the “Population Membrane Permeable-Phenotype (%)” value [4] was 0% and the “Population Mitochondria Different-Phenotype (%)” value [4] was 27% and 43%. The “Population Mitotic Cells (%)” value [4] was 70% and 58%, the “Population Normal (%)” value [4] was 94% and 92% and the “Population Pyknosed Nuclei (%)” value [4] was 14% and 15%. For the same molecule, the “Population Tubulin-Different-Phenotype (%)” value [4] was 22% and 18%, the “Total Cell Count” value [4] was 592 and 365 and the “Population Apoptotic (%)” value [5] was 18% and 48%. For the same molecule, the “Population Fragmented Nuclei (%)” value [5] was 11% and 8%, the “Population Healthy Nuclei (%)” value [5] was 81% and 84% and the “Population Hoechst High Intensity Objects (%)” value [5] was 2% and 7%. The “Population Membrane Permeable-Phenotype (%)” value [5] was 1% and 0%, the “Population Mitochondria Different-Phenotype (%)” value [5] was 13% and 27% and the “Population Mitotic Cells (%)” value [5] was 81% and 51%. The “Population Normal (%)” value [5] was 97% and 92%, the “Population Pyknosed Nuclei (%)” value [5] was 7% and 6% and the “Population Tubulin-Different-Phenotype (%)” value [5] was 10% and 11%. For the same molecule, the “Total Cell Count” value [5] was 998 and 494, the “Population Apoptotic (%)” value [6] was 24% and 36% and the “Population Fragmented Nuclei (%)” value [6] was 13% and 11%. For the same molecule, the “Population Healthy Nuclei (%)” value [6] was 79% and 82%, the “Population Hoechst High Intensity Objects (%)” value [6] was 3% and 7% and the “Population Membrane Permeable-Phenotype (%)” value [6] was 0%. For the same molecule, the “Population Mitochondria Different-Phenotype (%)” value [6] was 18% and 27%, the “Population Mitotic Cells (%)” value [6] was 75% and 64% and the “Population Normal (%)” value [6] was 96% and 92%. For the same molecule, the “Population Pyknosed Nuclei (%)” value [6] was 7% and 5%, the “Population Tubulin-Different-Phenotype (%)” value [6] was 10% and 12% and the “Total Cell Count” value [6] was 879 and 517.
